Data from ChEMBL document CHEMBL4145662, “Novel Nonsteroidal Progesterone Receptor (PR) Antagonists with a Phenanthridinone Skeleton” (ACS Med Chem Lett, 2018).
Active and inactive are the calls of the source. No cut-off for these calls is given here.

Assays:
Homo sapiens [1] = organism: Homo sapiens; experiment: Selectivity ratio of IC50 for human CMX-GRalpha expressed in HEK293 cells to IC50 for PR in human T47D cells assessed as inhibition of progesterone-induced alkaline phosphatase activity; format: cell-based
Progesterone receptor [2] = molecular target: T1, Progesterone receptor (Homo sapiens, UniProt P06401); experiment: Antagonist activity at PR in human T47D cells assessed as inhibition of progesterone-induced alkaline phosphatase activity measured after 24 hrs; format: cell-based
T1 sequence (P06401 whole entry): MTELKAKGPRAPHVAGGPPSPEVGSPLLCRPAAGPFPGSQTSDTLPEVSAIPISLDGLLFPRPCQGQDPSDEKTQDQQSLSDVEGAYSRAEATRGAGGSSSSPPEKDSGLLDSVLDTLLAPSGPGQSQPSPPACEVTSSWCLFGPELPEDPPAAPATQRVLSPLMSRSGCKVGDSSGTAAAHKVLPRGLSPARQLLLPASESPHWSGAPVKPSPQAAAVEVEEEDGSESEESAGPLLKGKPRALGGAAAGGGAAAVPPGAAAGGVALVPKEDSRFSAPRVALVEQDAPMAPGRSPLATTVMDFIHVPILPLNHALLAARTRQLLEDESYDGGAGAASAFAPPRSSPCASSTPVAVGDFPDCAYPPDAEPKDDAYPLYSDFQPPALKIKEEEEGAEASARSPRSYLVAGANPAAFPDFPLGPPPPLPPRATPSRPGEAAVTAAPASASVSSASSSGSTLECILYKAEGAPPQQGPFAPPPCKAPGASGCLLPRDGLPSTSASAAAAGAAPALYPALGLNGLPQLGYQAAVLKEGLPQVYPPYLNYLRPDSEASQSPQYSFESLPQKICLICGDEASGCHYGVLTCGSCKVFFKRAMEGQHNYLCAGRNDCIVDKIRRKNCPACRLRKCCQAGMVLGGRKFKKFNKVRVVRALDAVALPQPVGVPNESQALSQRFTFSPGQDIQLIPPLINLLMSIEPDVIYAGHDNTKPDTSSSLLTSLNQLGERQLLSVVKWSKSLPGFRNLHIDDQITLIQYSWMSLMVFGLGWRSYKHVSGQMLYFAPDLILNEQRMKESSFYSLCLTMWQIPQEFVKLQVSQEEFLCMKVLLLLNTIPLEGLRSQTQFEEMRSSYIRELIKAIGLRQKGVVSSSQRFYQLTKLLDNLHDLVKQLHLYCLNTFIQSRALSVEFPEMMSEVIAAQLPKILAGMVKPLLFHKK

Homo sapiens [3] = organism: Homo sapiens; experiment: Selectivity ratio of IC50 for human GAL4N-fused LXRalpha LBD expressed in HEK293 cells to IC50 for PR in human T47D cells assessed as inhibition of progesterone-induced alkaline phosphatase activity; format: cell-based
Homo sapiens [4] = organism: Homo sapiens; experiment: Selectivity ratio of IC50 for human RORalpha1 expressed in HEK293 cells to IC50 for PR in human T47D cells assessed as inhibition of progesterone-induced alkaline phosphatase activity; format: cell-based
Homo sapiens [5] = organism: Homo sapiens; experiment: Selectivity ratio of IC50 for human RORbeta1 expressed in HEK293 cells to IC50 for PR in human T47D cells assessed as inhibition of progesterone-induced alkaline phosphatase activity; format: cell-based
Homo sapiens [6] = organism: Homo sapiens; experiment: Selectivity ratio of IC50 for human RORgamma1 expressed in HEK293 cells to IC50 for PR in human T47D cells assessed as inhibition of progesterone-induced alkaline phosphatase activity; format: cell-based
Progesterone receptor [7] = molecular target: T1, Progesterone receptor; experiment: Displacement of [1,2,6,7-3H]progesterone from recombinant human GST-tagged PGR LBD (678 to 933 residues) expressed in baculovirus-infected insect cells measured after 24 hrs by liquid scintillation counting method
[8] = molecular target: T2, Progesterone receptor (Homo sapiens) (UniProt P06401); experiment: Antagonist activity at PR in human T47D cells assessed as inhibition of progesterone-induced beta1-Na/K-ATPase expression at 0.1 to 10 uM measured after 24 hrs by Western blot analysis; format: cell-based
T2 sequence (whole entry): T1 sequence (P06401 whole entry)
How it was run: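 Validation in T47D cells by Western blotting of the β1 subunit of Na/K-ATPase, a PR-regulated protein.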

[9] = molecular target: T3, Nuclear receptor ROR-beta (Homo sapiens, UniProt Q92753); experiment: Antagonist activity at human RORbeta1 expressed in HEK293 cells after 24 hrs by luciferase reporter gene assay; format: cell-based
T3 sequence (Q92753 whole entry): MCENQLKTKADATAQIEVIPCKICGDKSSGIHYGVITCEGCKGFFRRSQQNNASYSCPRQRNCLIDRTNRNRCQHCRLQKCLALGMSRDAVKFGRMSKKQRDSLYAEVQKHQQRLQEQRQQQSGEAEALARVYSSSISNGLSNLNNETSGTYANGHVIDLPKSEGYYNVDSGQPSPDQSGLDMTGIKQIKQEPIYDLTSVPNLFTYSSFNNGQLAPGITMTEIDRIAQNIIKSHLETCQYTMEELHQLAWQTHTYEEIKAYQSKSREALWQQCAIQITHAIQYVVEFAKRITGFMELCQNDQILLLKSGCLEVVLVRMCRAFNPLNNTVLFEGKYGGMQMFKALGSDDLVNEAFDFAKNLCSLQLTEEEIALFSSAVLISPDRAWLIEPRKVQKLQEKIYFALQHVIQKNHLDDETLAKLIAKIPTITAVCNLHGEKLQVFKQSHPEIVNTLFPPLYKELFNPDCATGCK
How it was run: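 Inverse agonism at RORα, RORβ or RORγ measured by reporter gene assay.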

Progesterone receptor [10] = molecular target: T1, Progesterone receptor; experiment: Agonist activity at PR in human T47D cells at 10 uM; format: cell-based

| SMILES | Ratio IC50 (Homo sapiens [1]) | IC50 (Progesterone receptor [2]) | Ratio IC50 (Homo sapiens [3]) | Ratio IC50 (Homo sapiens [4]) | Ratio IC50 (Homo sapiens [5]) | Ratio IC50 (Homo sapiens [6]) | IC50 (Progesterone receptor [7]) | inhibition [8] | IC50 [9] | Activity (Progesterone receptor [10]) |
| --- | --- | --- | --- | --- | --- | --- | --- | --- | --- | --- |
| Cc1cc(C(O)(C(F)(F)F)C(F)(F)F)cc2c1[nH]c(=O)c1ccccc12 | > 100 | 150 nM | > 100 | > 100 | > 100 | > 100 | 1500 nM | Active | > 20000 nM | Not Active |
| Cc1cc(C(O)(C(F)(F)F)C(F)(F)F)cc2c1[nH]c(=O)c1cc(F)ccc12 | > 300 | 46 nM | > 300 | > 300 | > 300 | > 300 | 340 nM | Active | > 20000 nM | Not Active |
| Cc1cc(C(O)(C(F)(F)F)C(F)(F)F)cc2c3ccc(F)cc3c(=O)n(C)c12 | > 300 | 27 nM | > 300 | > 300 | > 300 | > 300 | 150 nM | Active | > 20000 nM | Not Active |
